Compound activity (PubChem BioAssay)
OX1R antag-1 – blocks the human orexin 1 receptor | inhibition, % at 5 µM | O43613 | CHO/OX1R cells, Fluo-8 calcium fluorescence, orexin A | 330,000 compounds, 0.43% hits;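 active = inhibition above its plate's threshold, mean inhibition of all tested compounds on the plate plus 3 SD, cut at about 37% in these data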;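 note: 0% = orexin A challenge wells and 100% = SB-334867-A antagonist wells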
Target sequence (O43613 whole entry, looked up): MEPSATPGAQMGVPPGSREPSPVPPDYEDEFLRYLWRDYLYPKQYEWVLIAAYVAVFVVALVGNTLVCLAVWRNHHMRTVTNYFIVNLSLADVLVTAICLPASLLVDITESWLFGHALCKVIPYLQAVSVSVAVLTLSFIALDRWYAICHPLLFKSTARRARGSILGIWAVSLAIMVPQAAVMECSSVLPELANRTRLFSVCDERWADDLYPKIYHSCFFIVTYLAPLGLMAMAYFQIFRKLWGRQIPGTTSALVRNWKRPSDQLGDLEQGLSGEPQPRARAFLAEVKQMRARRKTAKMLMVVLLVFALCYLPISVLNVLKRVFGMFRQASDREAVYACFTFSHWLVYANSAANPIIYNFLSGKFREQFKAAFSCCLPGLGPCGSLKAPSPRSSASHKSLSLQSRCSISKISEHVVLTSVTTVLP
TAAR1 ag – agonists of human TAAR1; Q96RJ0; CHO RD-HGA16 TAAR1, Fluo-8 calcium fluorescence; vehicle wells 0%, saturating PEA agonist 100%; activation, % at 3 µM; 360,000 compounds, 0.99% hits; AID 624467;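 active = activation above the mean activation of all test compounds in the run plus 3 SD, cut at about 38% in these data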
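Assay system – CHO-derived RD-HGA16 cells with stable Gα16 and human TAAR1 · Compound dosing – one-point dosing at 3 µM (nominal) · Incubation – 17-24 h seeding, 75 min 37 °C dye, 30 min RT · Measured by – kinetic Fluo-8 calcium fluorescence · Control set – DMSO vehicle as 0%, PEA at EC100 as 100% · Repeats – single well for each compound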
TAAR1 antag – antagonists of human TAAR1 | Q96RJ0 | inhibition, % at 3 µM | 360,000 compounds, 1.5% hits | CHO RD-HGA16 TAAR1, Fluo-8 calcium fluorescence, antagonist;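 active = inhibition above a per-plate cutoff, the mean inhibition of test compounds on that plate plus 3 SD, cut at about 49% in these data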;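 note: 0% = DMSO plus EC80 beta-PEA response and 100% = DMSO alone without agonist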
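Test system: RD-HGA16 CHO cells with stable hTAAR1 and Gα16 / Probe or stimulus: EC80 β-phenethylamine stimulus / Times: seeding 17-24 h prior, 75-min 37 °C, 30-min RT dye loading / Detection: Fluo-8 calcium-sensitive fluorescence / Read-out basis: % inhibition scaled between DMSO and EC80 PEA controls / Repeats: singlicate, one well per test compound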
GalR3 antagonist – antagonists of human GalR3; 360,000 compounds, 0.44% hits; O60755; HEK293 GalR3-CNG cAMP membrane potential fluorescence; galR3 body fused to GalR1 C-terminus; inhibition, % at 3 µM;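 active = inhibition above the screen-wide average plus 3 SD, cut at about 13% in these data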;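 note: forskolin and galanin both at EC90 stimulate the cells; cAMP rise reported by CNG channel membrane potential dye signal; 0% = forskolin plus galanin with DMSO and 100% = forskolin alone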
CHO parental Ca – signal in parental CHO cells, OX1R antagonist counter-screen; parental CHO-K1, ATP-induced calcium, Fluo-8 fluorescence; inhibition, % at 5.6 µM; 330,000 compounds, 0.63% hits;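 active = inhibition above that plate's mean sample inhibition plus 3 SD, cut at about 26% in these data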;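 note: 0% = ATP-challenged DMSO wells and 100% = DMSO wells without ATP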
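test system = CHO parental line | reagent = ATP stimulus | measured by = intracellular calcium via Fluo-8 no-wash fluorescent dye | control set = ATP and no-ATP DMSO wells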
OX1R antag-2 – OX1R (human) antagonism | O43613 | inhibition, % at 6.6 µM | OX1R-expressing cells, FRET antagonist read-out | 330,000 compounds, 1.8% hits; in the data active = inhibition mostly above about 38%, no sharp cut-off; inactive = mostly below about 40%;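 note: 0% = agonist challenge alone and 100% = reference antagonist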
OX1R Ca confirm – confirmation of human orexin 1 receptor antagonists | shares compounds with OX1R antag-1 | 1,100 compounds, 38% hits | CHO/OX1R cells, orexin A calcium Fluo-8 fluorescence | inhibition, % at 5 µM; in the data active = inhibition above about 29%;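 note: 0% = agonist challenge alone and 100% = reference antagonist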
CHO Ca triplic – signal in parental CHO cells, OX1R antagonist counter-screen; shares compounds with OX1R antag-1; parental CHO-K1, ATP-induced calcium, Fluo-8 fluorescence; inhibition, % at 5.6 µM; 1,100 compounds, 9.3% hits;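 active = inhibition above a per-plate limit, the mean inhibition of that plate's test compounds plus 3 SD, cut at about 25% in these data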;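 note: 0% = ATP challenge with DMSO and 100% = DMSO without ATP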
* hit, by the source's call; . = not tested or not shown. An excerpt weighted towards active compounds, which were near 4.3% of everything screened.

SMILES | OX1R antag-1 | TAAR1 ag | TAAR1 antag | GalR3 antagonist | CHO parental Ca | OX1R antag-2 | OX1R Ca confirm | CHO Ca triplic
COCCCN1C(=O)c2ccc(C(=O)NCc3ccccn3)cc2C1=O | 5.6 | 0.6 | -14.8 | -6.1 | 2.8 | 38.8* | . | .
Cc1ccc(NC(=O)C(OC(=O)c2ccc(C=O)cc2)c2ccccc2)cc1Cl (stereo not drawn) | 29.4 | . | . | . | 14.3 | 14.1 | 31.9* | 10.8
CN(CC(=O)Nc1ccc(Cl)c(C(F)(F)F)c1)CC(=O)NC1CCCCC1 | 37.5 | . | . | . | -4.7 | 10.7 | -22.4 | 0.4
O=C(CN1C(=O)NC2(CCCCC2)C1=O)N1CCN(S(=O)(=O)c2cccc([N+](=O)[O-])c2)CC1 | -2.0 | -2.4 | 1.1 | -2.9 | -3.9 | 13.3 | . | .
CCOC(=O)NC(c1ccc(C(C)C)cc1)C(Cl)(Cl)Cl (stereo not drawn) | 41.8* | 1.8 | 19.0 | 5.8 | -4.1 | 53.8 | 10.2 | -2.3
COc1ccc2[nH]c(C(=O)O)c(CCN3C(=O)c4cccc([N+](=O)[O-])c4C3=O)c2c1 | 103.1* | 0.5 | -5.2 | -1.1 | 9.1 | 15.6 | -5.9 | -1.0
NC(=O)c1oc2ccccc2c1NC(=O)c1nc2ccccc2s1 | -11.8 | 7.7 | 0.3 | -1.2 | -22.4 | 23.3 | . | .
CC1(C)Cc2cccc(OCC(=O)N3CCN(c4ccccc4F)CC3)c2O1 | -19.8 | 0.9 | 21.6 | 4.1 | -26.0 | 36.3 | . | .
C[C@@H]1CN([C@@H](C)CO)C(=O)c2cc(Br)cnc2O[C@H]1CN(C)C(=O)Nc1ccccc1 | . | -0.3 | -0.7 | -8.0 | . | . | . | .
Cn1c(SCc2ccc([N+](=O)[O-])cc2)nnc1-c1ccncc1 | -7.0 | -0.9 | 5.0 | -7.6 | -14.2 | 24.6 | . | .
CN(Cc1ccc(F)cc1)C(=O)c1cc(S(=O)(=O)N2CCCCC2)ccc1N1CCOCC1 | . | 0.4 | -28.8 | -2.1 | . | . | . | .
Cc1ccc(Nc2cc(C)nn2-c2nc(C)cc(=O)[nH]2)cc1 | 40.6* | . | . | . | 54.8* | 9.6 | . | .
CCOc1ccc2oc(C(=O)Nc3ccc(C)cn3)c(C)c2c1 | . | 2.6 | -38.5 | -9.2 | . | . | . | .
COc1ccc(CCC(=O)NC2CCCc3ccccc32)cc1OC (stereo not drawn) | -36.5 | 4.3 | -0.6 | -9.9 | -8.4 | 10.0 | . | .
Cc1ccccc1C(=O)c1cccn1CC(=O)NC1CCCC(C)C1C (stereo not drawn) | 28.3 | 0.7 | -0.4 | -4.8 | 4.1 | 39.5* | . | .
COCc1[nH]nc2c1C(c1ccccc1)N(Cc1ccccc1)C2=O (stereo not drawn) | . | -0.1 | -3.4 | -1.4 | . | . | . | .
O=C(OCc1cccc([N+](=O)[O-])c1)c1cc2ccccc2oc1=O | 44.6 | 1.3 | 0.2 | -10.3 | -11.5 | 9.3 | -7.1 | 0.2
Cc1ccc(-c2cc(C(=O)NCCc3ccc(S(N)(=O)=O)cc3)c3ccccc3n2)cc1 | 2.3 | 5.6 | 51.3* | 1.2 | -6.9 | 23.6 | . | .
O=C(O)c1ccc(N2C(=O)CC(SC(=NCc3ccc4c(c3)OCO4)Nc3ccc(F)cc3)C2=O)cc1 (stereo not drawn) | 32.2 | 12.9 | 16.7 | -4.7 | 6.3 | 27.8 | 30.9* | -2.7
Cc1cc(NC(=O)CSc2nnnn2-c2ccc(C)c(Cl)c2)no1 | -24.2 | 10.5 | -1.5 | -7.8 | 8.5 | 19.8 | . | .
CCOc1ccccc1C=C1CCc2ccccc2C1=O | . | 2.6 | -0.7 | -4.6 | . | . | . | .
CC1CCC2(CC1)NC(=O)N(CC(=O)NCc1ccc(Cl)cc1)C2=O (stereo not drawn) | -25.1 | -1.1 | -18.8 | 3.7 | -22.8 | 3.1 | . | .
Cc1cc(C(C)(C)C)cc(C)c1CCNC(=O)c1c(C)noc1C | . | 3.5 | -20.9 | -4.7 | . | . | . | .
Cc1c(C(=O)Nc2ccc(S(=O)(=O)N(C)C3CCN(C)CC3)cc2)oc2c(Cl)cccc12 | 42.7* | 13.1 | -5.8 | 0.5 | 10.1 | 7.0 | 0.5 | 0.0
O=C(COC(=O)c1cccc(O)c1)Nc1ccc(OC(F)F)cc1 | -9.4 | 11.0 | -13.5 | 9.3 | 2.8 | 6.6 | . | .
